# According to ChEMBL document CHEMBL4689842, “EUbOPEN Chemogenomics Library wave 1” (2021):
# Values joined by “and” are separate entries in the source; they are usually repeats but may differ in a detail not shown here. Equal values may be shown once.
# Test system: Fibroblast
# Assay: Multiplex assay against human fibroblast
# Format: toxicity, cell-based
# Summary of the method: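 Cells were classed with CellPathfinder machine-learning gating, first as Hoechst high-intensity objects or normal cells, then (normal cells) as healthy, pyknosed or fragmented nuclei, and finally (pyknosed cells) as mitotic or apoptotic. Staining of live cells at seeding used Hoechst33342, BioTracker Green Microtubule Cytoskeleton Dye, MitoTracker Red and Annexin V Alexa Fluor 680, with imaging on a CQ1 microscope at 37°C and 5% CO2 after compound addition. Tubulin, mitochondrial-mass and membrane-permeability phenotypes are per cents of healthy-nucleus cells.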
# [1] = 12 h, 10 µM, compound concentration 10 uM, replicate 1
# [2] = 12 h, 10 µM, compound concentration 10 uM, replicate 2
# [3] = 24 h, 10 µM, compound concentration 10 uM, replicate 1
# [4] = 24 h, 10 µM, compound concentration 10 uM, replicate 2
# [5] = 12 h, 1 µM, compound concentration 1 uM, replicate 1
# [6] = 12 h, 1 µM, compound concentration 1 uM, replicate 2
# [7] = 24 h, 1 µM, compound concentration 1 uM, replicate 1
# [8] = 24 h, 1 µM, compound concentration 1 uM, replicate 2
# [9] = 48 h, 1 µM, compound concentration 1 uM, replicate 1
# [10] = 48 h, 1 µM, compound concentration 1 uM, replicate 2
# [11] = 48 h, 10 µM, compound concentration 10 uM, replicate 1
# [12] = 48 h, 10 µM, compound concentration 10 uM, replicate 2
structure (smiles),measurement,setting,value
COc1cc(N2CCC(N3CCN(C)CC3)CC2)ccc1Nc1ncnc(Nc2ccccc2S(=O)(=O)C(C)C)n1 [ASP-3026],Population Apoptotic (%),[1],72% and 66%
same,Population Fragmented Nuclei (%),[1],30% and 23%
same,Population Healthy Nuclei (%),[1],55% and 60%
same,Population Hoechst High Intensity Objects (%),[1],14% and 18%
same,Population Membrane Permeable-Phenotype (%),[1],11% and 9%
same,Population Mitochondria Different-Phenotype (%),[1],6% and 7%
same,Population Mitotic Cells (%),[1],27% and 33%
same,Population Normal (%),[1],85% and 81%
same,Population Pyknosed Nuclei (%),[1],13% and 16%
same,Total Cell Count,[1],252 and 249
same,Population Apoptotic (%),[2],80% and 100%
same,Population Fragmented Nuclei (%),[2],66% and 72%
same,Population Healthy Nuclei (%),[2],24% and 21%
same,Population Hoechst High Intensity Objects (%),[2],38% and 53%
same,Population Membrane Permeable-Phenotype (%),[2],8% and 18%
same,Population Mitochondria Different-Phenotype (%),[2],16% and 0%
same,Population Mitotic Cells (%),[2],20% and 0%
same,Population Normal (%),[2],61% and 46%
same,Population Pyknosed Nuclei (%),[2],10% and 5%
same,Total Cell Count,[2],81 and 110
same,Population Apoptotic (%),[3],79%
same,Population Fragmented Nuclei (%),[3],38% and 22%
same,Population Healthy Nuclei (%),[3],50% and 63%
same,Population Hoechst High Intensity Objects (%),[3],18% and 16%
same,Population Membrane Permeable-Phenotype (%),[3],15% and 7%
same,Population Mitochondria Different-Phenotype (%),[3],1% and 3%
same,Population Mitotic Cells (%),[3],20%
same,Population Normal (%),[3],81% and 83%
same,Population Pyknosed Nuclei (%),[3],11% and 14%
same,Total Cell Count,[3],260 and 264
same,Population Apoptotic (%),[4],50% and 100%
same,Population Fragmented Nuclei (%),[4],76% and 67%
same,Population Healthy Nuclei (%),[4],18% and 28%
same,Population Hoechst High Intensity Objects (%),[4],45% and 53%
same,Population Membrane Permeable-Phenotype (%),[4],14% and 26%
same,Population Normal (%),[4],54% and 46%
same,Population Pyknosed Nuclei (%),[4],5% and 3%
same,Total Cell Count,[4],70 and 112
O=C(Nc1ccc(-n2nc(-c3cccnc3)cc2C(F)(F)F)cn1)c1ccc(-c2ccccc2)c(F)c1 [BI 2049],Population Apoptotic (%),[5],63%
same,Population Fragmented Nuclei (%),[5],29%
same,Population Healthy Nuclei (%),[5],30%
same,Population Hoechst High Intensity Objects (%),[5],10%
same,Population Membrane Permeable-Phenotype (%),[5],32%
same,Population Mitochondria Different-Phenotype (%),[5],8%
same,Population Mitotic Cells (%),[5],36%
same,Population Normal (%),[5],89%
same,Population Pyknosed Nuclei (%),[5],40%
same,Population Tubulin-Different-Phenotype (%),[5],44%
same,Total Cell Count,[5],92
same,Population Apoptotic (%),[6],50%
same,Population Fragmented Nuclei (%),[6],4%
same,Population Healthy Nuclei (%),[6],85%
same,Population Hoechst High Intensity Objects (%),[6],8%
same,Population Membrane Permeable-Phenotype (%),[6],3%
same,Population Mitochondria Different-Phenotype (%),[6],7%
same,Population Mitotic Cells (%),[6],50%
same,Population Normal (%),[6],91%
same,Population Pyknosed Nuclei (%),[6],9%
same,Total Cell Count,[6],69
same,Population Apoptotic (%),[1],58%
same,Population Fragmented Nuclei (%),[1],11%
same,Population Healthy Nuclei (%),[1],41%
same,Population Hoechst High Intensity Objects (%),[1],9%
same,Population Membrane Permeable-Phenotype (%),[1],22%
same,Population Mitochondria Different-Phenotype (%),[1],22%
same,Population Mitotic Cells (%),[1],41%
same,Population Normal (%),[1],90%
same,Population Pyknosed Nuclei (%),[1],46%
same,Population Tubulin-Different-Phenotype (%),[1],62%
same,Total Cell Count,[1],93
same,Population Apoptotic (%),[2],0%
same,Population Fragmented Nuclei (%),[2],18%
same,Population Healthy Nuclei (%),[2],81%
same,Population Hoechst High Intensity Objects (%),[2],6%
same,Population Membrane Permeable-Phenotype (%),[2],4%
same,Population Mitochondria Different-Phenotype (%),[2],12%
same,Population Mitotic Cells (%),[2],0%
same,Population Normal (%),[2],93%
same,Population Pyknosed Nuclei (%),[2],0%
same,Population Tubulin-Different-Phenotype (%),[2],8%
same,Total Cell Count,[2],65
same,Population Apoptotic (%),[7],61%
same,Population Fragmented Nuclei (%),[7],32%
same,Population Healthy Nuclei (%),[7],36%
same,Population Hoechst High Intensity Objects (%),[7],14%
same,Population Membrane Permeable-Phenotype (%),[7],32%
same,Population Mitochondria Different-Phenotype (%),[7],12%
same,Population Mitotic Cells (%),[7],38%
same,Population Normal (%),[7],85%
same,Population Pyknosed Nuclei (%),[7],30%
same,Population Tubulin-Different-Phenotype (%),[7],58%
same,Total Cell Count,[7],98
same,Population Apoptotic (%),[8],25%
same,Population Fragmented Nuclei (%),[8],7%
same,Population Healthy Nuclei (%),[8],83%
same,Population Hoechst High Intensity Objects (%),[8],7%
same,Population Membrane Permeable-Phenotype (%),[8],4%
same,Population Mitochondria Different-Phenotype (%),[8],9%
same,Population Mitotic Cells (%),[8],75%
same,Population Normal (%),[8],92%
same,Population Pyknosed Nuclei (%),[8],8%
same,Population Tubulin-Different-Phenotype (%),[8],37%
same,Total Cell Count,[8],96
same,Population Apoptotic (%),[3],66%
same,Population Fragmented Nuclei (%),[3],24%
same,Population Healthy Nuclei (%),[3],42%
same,Population Hoechst High Intensity Objects (%),[3],8%
same,Population Membrane Permeable-Phenotype (%),[3],12%
same,Population Mitochondria Different-Phenotype (%),[3],17%
same,Population Mitotic Cells (%),[3],33%
same,Population Normal (%),[3],91%
same,Population Pyknosed Nuclei (%),[3],32%
same,Population Tubulin-Different-Phenotype (%),[3],46%
same,Total Cell Count,[3],99
same,Population Apoptotic (%),[4],0%
same,Population Fragmented Nuclei (%),[4],11%
same,Population Healthy Nuclei (%),[4],84%
same,Population Hoechst High Intensity Objects (%),[4],3%
same,Population Membrane Permeable-Phenotype (%),[4],4%
same,Population Mitochondria Different-Phenotype (%),[4],13%
same,Population Mitotic Cells (%),[4],100%
same,Population Normal (%),[4],96%
same,Population Pyknosed Nuclei (%),[4],3%
same,Population Tubulin-Different-Phenotype (%),[4],10%
same,Total Cell Count,[4],82
same,Population Apoptotic (%),[9],64%
same,Population Fragmented Nuclei (%),[9],26%
same,Population Healthy Nuclei (%),[9],45%
same,Population Hoechst High Intensity Objects (%),[9],9%
same,Population Membrane Permeable-Phenotype (%),[9],40%
same,Population Mitochondria Different-Phenotype (%),[9],2%
same,Population Mitotic Cells (%),[9],36%
same,Population Normal (%),[9],90%
same,Population Pyknosed Nuclei (%),[9],28%
same,Population Tubulin-Different-Phenotype (%),[9],37%
same,Total Cell Count,[9],97
same,Population Apoptotic (%),[10],100%
same,Population Fragmented Nuclei (%),[10],25%
same,Population Healthy Nuclei (%),[10],72%
same,Population Hoechst High Intensity Objects (%),[10],16%
same,Population Membrane Permeable-Phenotype (%),[10],17%
same,Population Mitotic Cells (%),[10],0%
same,Population Normal (%),[10],83%
same,Population Pyknosed Nuclei (%),[10],1%
same,Population Tubulin-Different-Phenotype (%),[10],5%
same,Total Cell Count,[10],66
same,Population Apoptotic (%),[11],72%
same,Population Fragmented Nuclei (%),[11],30%
same,Population Healthy Nuclei (%),[11],50%
same,Population Hoechst High Intensity Objects (%),[11],15%
same,Population Membrane Permeable-Phenotype (%),[11],35%
same,Population Mitochondria Different-Phenotype (%),[11],14%
same,Population Mitotic Cells (%),[11],27%
same,Population Normal (%),[11],84%
same,Population Pyknosed Nuclei (%),[11],18%
same,Population Tubulin-Different-Phenotype (%),[11],64%
same,Total Cell Count,[11],113
same,Population Apoptotic (%),[12],100%
same,Population Fragmented Nuclei (%),[12],14%
same,Population Healthy Nuclei (%),[12],85%
same,Population Hoechst High Intensity Objects (%),[12],9%
same,Population Membrane Permeable-Phenotype (%),[12],15%
same,Population Mitochondria Different-Phenotype (%),[12],1%
same,Population Mitotic Cells (%),[12],0%
same,Population Normal (%),[12],90%
same,Population Pyknosed Nuclei (%),[12],0%
same,Population Tubulin-Different-Phenotype (%),[12],35%
same,Total Cell Count,[12],140
